# Test results as given in PMC5848258 (Clinical Infectious Diseases: An Official Publication of …, 2017).
# Marks after values point to notes of the source that are not given here.
# Experiments:
# [1] = cited from earlier work
# HIV-1 subtype B [2] = test: Change in plasma HIV-1 RNA, GSK3532795 monotherapy for 10 days; type: in vivo, human
# Summary of the method: (§1)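 HIV-1-infected adults aged 18–55 with plasma HIV-1 RNA ≥5000 copies/mL and CD4+ count ≥200 cells/µL, PI- and MI-naive, were randomized 4:1 to test compound or placebo, double-blind. Dosing was once daily by oral suspension after a ≥10-hour fast for 10 days: part A subtype B, 5–120 mg; part C subtype C, 40 or 120 mg. Plasma HIV-1 RNA was measured by real-time PCR at screening and on days 1–14, 17, 19 and 24–26.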
# HIV-1 subtype C = test: as above; type: in vivo, human; conditions: for Median of the maximum change from baseline in HIV-1 RNA / Median decline (baseline to day 11) in HIV-1 RNA: Part C
# Summary of the method: as §1
# [3] = Plasma pharmacokinetics of GSK3532795, part A; type: in vivo; conditions: human, oral
# Summary of the method: (§2)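 The test compound was given as monotherapy by oral suspension after a ≥10-hour fast, once daily for 10 days (part A subtype B, 5–120 mg; part C subtype C, 40 or 120 mg). Serial blood samples were taken on days 1 and 10, with troughs on days 2, 4, 6 and 8. Plasma levels were measured by validated LC/MS and analysed noncompartmentally. Dose proportionality was assessed with a power model on log exposure versus log dose.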
# [4] = Plasma pharmacokinetics of GSK3532795, part B; type: in vivo, human; conditions: for AUC increase compared with the same dose given as monotherapy: fed vs fasted monotherapy; for AUC / concentration at 24 h / Cmax / Tmax: human, plasma, oral; for AUC: AUCtau (%CV); for concentration at 24 h: C24 (%CV); for Cmax: Cmax (%CV); for Tmax: median (min–max)
# Summary of the method: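 Male subtype B-infected subjects took the test compound (40 or 80 mg) once daily with atazanavir 400 mg, or with atazanavir/ritonavir 300 mg/100 mg. Dosing was open-label, as an oral suspension with breakfast, for 28 days. Serial samples were taken on days 1 and 10, with troughs on days 2, 4, 6 and 8. Plasma levels were measured by validated LC/MS and analysed noncompartmentally.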
# [5] = Plasma pharmacokinetics of GSK3532795, part C; type: in vivo, human; conditions: for AUC / Cmax / Tmax: human, plasma, oral
# Summary of the method: as §2
# Safety assessments = type: in vivo, human; conditions: for Any AE / Deaths / Discontinuations due to AE(s) / Grade 3–4 related AEs / Laboratory abnormalities (grade 3–4) / Serious AEs: Parts A/C
# Summary of the method: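 Over the 10-day once-daily oral monotherapy (test compound or placebo, double-blind, fasted) and follow-up, staff recorded vital signs, physical examination, laboratory measurements, ECG and adverse events. Adverse events were coded with MedDRA version 17.1. Investigators graded their severity and their relationship to study drug.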
# HIV-1 subtype B [6] = test: Exposure–response relationship; type: in vivo, human; conditions: Part A
# Summary of the method: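 Part A subjects received the test compound orally, fasted, once daily for 10 days. Plasma concentration at 24 hours on day 10 was measured by validated LC/MS. It was related to the maximum change from baseline in log10 HIV-1 RNA with a 3-parameter […] Emax model, Y = E0 + Emax*C/(EC50 + C).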
# [7] = Solubility in aqueous media; type: physicochemical
# [8] = healthy subjects; ref Bristol-Myers Squibb, data on file; cited from earlier work
# HIV-1 = conditions: cited from earlier work
# HIV-1 Gag = conditions: in vitro, compared with BVM; cited from earlier work
# [9] = Part B, fed, 40 mg + ATV 300 mg + RTV 100 mg QD
# [10] = Part B, fed, 40 mg + ATV 400 mg QD
# [11] = Part B, fed, 80 mg + ATV 400 mg QD
smiles,measurement,setting,value
"C=C(C)[C@@H]1CC[C@]2(C(=O)O)CC[C@]3(C)[C@H](CC[C@@H]4[C@@]5(C)CC[C@H](OC(=O)CC(C)(C)C(=O)O)C(C)(C)[C@@H]5CC[C@]43C)[C@@H]12 [BVM, 3-o-(3’,3’-dimethylsuccinyl)betulinic acid, reference compound]",Protein binding,[1],> 99%
C=C(C)[C@@H]1CC[C@]2(NCCN3CCS(=O)(=O)CC3)CC[C@]3(C)[C@H](CC[C@@H]4[C@@]5(C)CC=C(c6ccc(C(=O)O)cc6)C(C)(C)[C@@H]5CC[C@]43C)[C@@H]12 [GSK3532795],Decline in HIV-1 RNA,"HIV-1 subtype B [2]; Part A, 20–120 mg QD dose groups",> 1 log10
same,Plateau of decline in HIV-1 RNA,"HIV-1 subtype B [2]; Part A, 40–120 mg QD dose groups",approximately 1.64 log10 copies/mL
same,Median decline (baseline to day 11) in HIV-1 RNA,"HIV-1 subtype B [2]; Part A, 40–120 mg QD, consistently from approximately day 7",> 1 log10 copies/mL
same,Range of median of the maximum decline in HIV-1 RNA,"HIV-1 subtype B [2]; Part A, 40–120 mg QD, in the presence of baseline Gag polymorphisms (n = 15)",−1.43 to −1.98 log10 copies/mL
same,Median of the maximum change in HIV-1 RNA from baseline to study discharge on day 24,"HIV-1 subtype B [2]; Part A, across all GSK3532795 groups (5–120 mg QD)",−0.50 to −1.70 log10 copies/mL
same,Median maximum decline in HIV-1 RNA,HIV-1 subtype B [2]; following 10 days of monotherapy in subtype B–infected subjects,1.70 log10 copies/mL
same,Decline in HIV-1 RNA,"HIV-1 subtype C; 10 days of 40 mg or 120 mg QD monotherapy, subtype C–infected subjects with ≥1 of 3 Gag polymorphisms at baseline",> 1 log10
same,Median of the maximum change from baseline in HIV-1 RNA,HIV-1 subtype C; 40 mg QD,−1.35 log10 copies/mL
same,Median decline (baseline to day 11) in HIV-1 RNA,"HIV-1 subtype C; 40 mg QD, observed after day 8",> 1 log10 copies/mL
same,Median of the maximum change from baseline in HIV-1 RNA,HIV-1 subtype C; 120 mg QD,−1.26 log10 copies/mL
same,Median decline (baseline to day 11) in HIV-1 RNA,"HIV-1 subtype C; 120 mg QD, observed after day 10",> 1 log10 copies/mL
same,Tmax,[3],3 h
same,half-life,[3],1800 to 2100 min
same,AUC,[3]; 5 mg,2720 ng·h/mL
same,Cmax,[3]; 5 mg,171 ng/mL
same,Tmax,[3]; 5 mg,3 h
same,concentration at 24 h,[3]; 5 mg,81.6 ng/mL
same,half-life,[3]; 5 mg,1960 min
same,AUC,[3]; 10 mg,5170 ng·h/mL
same,Cmax,[3]; 10 mg,337 ng/mL
same,Tmax,[3]; 10 mg,3 h
same,concentration at 24 h,[3]; 10 mg,139 ng/mL
same,half-life,[3]; 10 mg,1990 min
same,AUC,[3]; 20 mg,11800 ng·h/mL
same,Cmax,[3]; 20 mg,705 ng/mL
same,Tmax,[3]; 20 mg,4 h
same,concentration at 24 h,[3]; 20 mg,326 ng/mL
same,half-life,[3]; 20 mg,1780 min
same,AUC,[3]; 40 mg,23000 ng·h/mL
same,Cmax,[3]; 40 mg,1480 ng/mL
same,Tmax,[3]; 40 mg,3 h
same,concentration at 24 h,[3]; 40 mg,713 ng/mL
same,half-life,[3]; 40 mg,2030 min
same,AUC,[3]; 80 mg,39300 ng·h/mL
same,Cmax,[3]; 80 mg,2470 ng/mL
same,Tmax,[3]; 80 mg,3 h
same,concentration at 24 h,[3]; 80 mg,1150 ng/mL
same,half-life,[3]; 80 mg,1800 min
same,AUC,[3]; 120 mg,44200 ng·h/mL
same,Cmax,[3]; 120 mg,2810 ng/mL
same,Tmax,[3]; 120 mg,2.5 h
same,concentration at 24 h,[3]; 120 mg,1290 ng/mL
same,half-life,[3]; 120 mg,2090 min
same,Increase in exposures compared with the same dose given as monotherapy fasted,[4]; GSK3532795 + ATV alone in the fed state,up to 50%
same,AUC increase compared with the same dose given as monotherapy,"[4]; Part B, 40 mg + ATV alone",approximately 40%
same,AUC increase compared with the same dose given as monotherapy,"[4]; Part B, 80 mg + ATV alone",~50%
same,Exposures higher with ATV/RTV relative to administration with ATV alone,"[4]; Part B, GSK3532795 40 mg",~ 10%
same,Increase in exposures between 40 mg and 80 mg,"[4]; Part B, coadministered with ATV alone, fed",~ 2 fold
same,Tmax delay,"[4]; Part B, with ATV ± RTV in the fed state",1 to 2 h
same,AUC,[4]; [9],34200 ng·h/mL
same,AUC,[4]; [10],31400 ng·h/mL
same,AUC,[4]; [11],59900 ng·h/mL
same,concentration at 24 h,[4]; [9],1160 ng/mL
same,concentration at 24 h,[4]; [10],1100 ng/mL
same,concentration at 24 h,[4]; [11],2010 ng/mL
same,Cmax,[4]; [9],1850 ng/mL
same,Cmax,[4]; [10],1670 ng/mL
same,Cmax,[4]; [11],3160 ng/mL
same,Tmax,[4]; [9],5 h
same,Tmax,[4]; [10],4.5 h
same,Tmax,[4]; [11],4.5 h
same,Increase in Cmax and AUCtau between 40 mg and 120 mg,"[5]; Part C, monotherapy, less than dose-proportional",~ 2 fold
same,AUC,[5]; 40 mg,25600 ng·h/mL
same,Cmax,[5]; 40 mg,1560 ng/mL
same,Tmax,[5]; 40 mg,3 h
same,AUC,[5]; 120 mg,54000 ng·h/mL
same,Cmax,[5]; 120 mg,3380 ng/mL
same,Tmax,[5]; 120 mg,3 h
same,Any AE,Safety assessments; 5 mg QD (n=8),5 (62.5) n (%)
same,Deaths,Safety assessments; 5 mg QD (n=8),0 n (%)
same,Discontinuations due to AE(s),Safety assessments; 5 mg QD (n=8),0 n (%)
same,Grade 3–4 related AEs,Safety assessments; 5 mg QD (n=8),0 n (%)
same,Laboratory abnormalities (grade 3–4),Safety assessments; 5 mg QD (n=8),0 n (%)
same,Serious AEs,Safety assessments; 5 mg QD (n=8),0 n (%)
same,Any AE,Safety assessments; 10 mg QD (n=8),4 (50.0) n (%)
same,Deaths,Safety assessments; 10 mg QD (n=8),0 n (%)
same,Discontinuations due to AE(s),Safety assessments; 10 mg QD (n=8),0 n (%)
same,Grade 3–4 related AEs,Safety assessments; 10 mg QD (n=8),0 n (%)
same,Laboratory abnormalities (grade 3–4),Safety assessments; 10 mg QD (n=8),0 n (%)
same,Serious AEs,Safety assessments; 10 mg QD (n=8),0 n (%)
same,Any AE,Safety assessments; 20 mg QD (n=8),4 (50.0) n (%)
same,Deaths,Safety assessments; 20 mg QD (n=8),0 n (%)
same,Discontinuations due to AE(s),Safety assessments; 20 mg QD (n=8),0 n (%)
same,Grade 3–4 related AEs,Safety assessments; 20 mg QD (n=8),0 n (%)
same,Laboratory abnormalities (grade 3–4),Safety assessments; 20 mg QD (n=8),0 n (%)
same,Serious AEs,Safety assessments; 20 mg QD (n=8),0 n (%)
same,Any AE,Safety assessments; 40 mg QD (n=16),8 (50.0) n (%)
same,Deaths,Safety assessments; 40 mg QD (n=16),0 n (%)
same,Discontinuations due to AE(s),Safety assessments; 40 mg QD (n=16),0 n (%)
same,Grade 3–4 related AEs,Safety assessments; 40 mg QD (n=16),0 n (%)
same,Laboratory abnormalities (grade 3–4),Safety assessments; 40 mg QD (n=16),0 n (%)
same,Serious AEs,Safety assessments; 40 mg QD (n=16),0 n (%)
same,Any AE,Safety assessments; 80 mg QD (n=8),7 (87.5) n (%)
same,Deaths,Safety assessments; 80 mg QD (n=8),0 n (%)
same,Discontinuations due to AE(s),Safety assessments; 80 mg QD (n=8),0 n (%)
same,Grade 3–4 related AEs,Safety assessments; 80 mg QD (n=8),0 n (%)
same,Laboratory abnormalities (grade 3–4),Safety assessments; 80 mg QD (n=8),0 n (%)
same,Serious AEs,Safety assessments; 80 mg QD (n=8),0 n (%)
same,Any AE,Safety assessments; 120 mg QD (n=15),10 (66.6) n (%)
same,Deaths,Safety assessments; 120 mg QD (n=15),0 n (%)
same,Discontinuations due to AE(s),Safety assessments; 120 mg QD (n=15),0 n (%)
same,Grade 3–4 related AEs,Safety assessments; 120 mg QD (n=15),0 n (%)
same,Serious AEs,Safety assessments; 120 mg QD (n=15),0 n (%)
same,Laboratory abnormalities (grade 3–4),"Safety assessments; 120 mg QD (n=15), grade 3 transient neutropenia reported as related to GSK3532795",1 (6.7)^c n (%)
same,Cases of hyperbilirubinemia,Safety assessments; during GSK3532795 monotherapy,no cases
same,Predicted maximum decline in HIV-1 RNA from baseline,HIV-1 subtype B [6]; Emax model,approximately 1.7 log10 copies/mL
same,C24 at which apparent response plateau was achieved,HIV-1 subtype B [6]; steady-state C24 vs maximum change in HIV-1 RNA,≥ 500 ng/mL
same,solubility,[7],< 1 µg/mL
same,Half-life (T1/2),[8],approximately 35 hours
same,Human serum binding,[1],86%
same,EC50 shift in the presence of serum,HIV-1,5.4 fold
same,"Effect when combined with other antiretrovirals, including integrase inhibitors",HIV-1; in vitro studies,additive
same,Binding to HIV-1 Gag,HIV-1 Gag,binds reversibly to HIV-1 Gag with greater affinity than BVM
